Source: PMC6614152 (Clinical Pharmacokinetics, 2019)
“And” between values parts separate entries of the source, which are not always exact repeats. Identical values can stand only once. “Also recorded” adds a separate entry of the source. Like-named read-outs stand apart in the source and are kept apart here.

Assays:
[1] = cited from earlier work
[2] = Population pharmacokinetic analysis; format: in vivo, humans
How it was run: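 Nonlinear mixed-effects model (FOCEI) fitted to 29,372 plasma concentrations from 4170 healthy and RA subjects across 12 studies (IR 1–48 mg, ER 7.5–30 mg), quantified by LC-MS/MS. Two-compartment structure: IR first-order absorption with lag time, ER mixed zero/first-order absorption with lag time, linear elimination; combined additive/proportional residual error. Below-LLOQ values were set to LLOQ/2, with later post-dose ones censored. Co-medications were time-varying covariates. Checked by VPC (400 replicates) and ER pcVPC.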

CYP3A = details: strong CYP3A inhibitor ketoconazole; cited from earlier work
CYP2D6 = details: in vitro data; cited from earlier work
[3] = format: in vivo, humans
JAK1 = details: in vitro cellular assays; cited from earlier work
moderate to severe RA = details: monotherapy or in combination with csDMARDs; cited from earlier work
[4] = cited from earlier work; remark: listed apart in the source
[5] = final model, population estimate (%RSE), outliers excluded
[6] = healthy subjects, ER formulation, population estimate
[7] = RA subjects with bodyweight < 60 kg, steady state, simulated
[8] = RA subjects with bodyweight > 100 kg, steady state, simulated

CC[C@@H]1CN(C(=O)NCC(F)(F)F)C[C@@H]1c1cnc2cnc3[nH]ccc3n12 [upadacitinib, Upadacitinib]
effect of CYP2D6 metabolic phenotype on apparent oral clearance [1]: no effect
typical oral clearance in RA patients lower compared with healthy subjects [1]: 24%
time-dependent change in upadacitinib clearance with continued treatment ([2]; CWRES versus time): no time-dependent change
dose proportionality of bioavailability ([2]; ER dose range of 7.5-30 mg): dose-proportional
effect of pH-modifying medications on upadacitinib absorption from the ER formulation ([2]; ER formulation): no effect
Bioavailability of the extended-release formulation relative to the immediate-release formulation [2, 5]: 76.2% and 76%
ISV on CL/F in phase I [2, 5]: 21%
ISV on CL/F in phase II/III [2, 5]: 37%
ISV on Vc/F in phase I [2, 5]: 24%
ISV on Vc/F in phase II/III [2, 5]: 53%
apparent oral clearance [2, 6]: 53.7 L/h
steady-state volume of distribution (sum of the central and peripheral volume of distribution) [2, 6]: 294 L
correlation of baseline hsCRP with upadacitinib clearance ([2]; in vivo): not correlated
effect of methotrexate on upadacitinib pharmacokinetics ([2]; in vivo): not affect
effect of pH-modifying agents on upadacitinib pharmacokinetics ([2]; in vivo): not affect
effects of bodyweight and mild or moderate renal impairment on upadacitinib exposures ([2]; in vivo): statistically significant but non-clinically relevant effects; also recorded: Bodyweight and mild or moderate renal impairment had statistically significant but non-clinically relevant effects on upadacitinib exposures
higher estimated upadacitinib AUC in RA subjects compared with healthy subjects ([2]; in vivo): 33%
lower upadacitinib clearance in RA subjects compared with healthy subjects ([2]; in vivo): 25%
increase in upadacitinib exposures with ketoconazole (CYP3A): approximately 75%
contribution of CYP2D6 to upadacitinib metabolism (CYP2D6): potential minor contribution
AUC higher relative to subjects with a bodyweight of 60-100 kg [3, 7]: 5%
Cmax higher compared with subjects with a bodyweight of 60-100 kg [3, 7]: 18%
AUC lower relative to subjects with a bodyweight of 60-100 kg [3, 8]: 5%
Cmax lower compared with subjects with a bodyweight of 60-100 kg [3, 8]: 18%
AUC higher compared with RA subjects with normal renal function ([3]; RA subjects with moderate renal impairment (CrCl 30 to < 60 mL/min)): 26%
selectivity for JAK1 over JAK2 (JAK1): approximately 60 fold
selectivity for JAK1 over JAK3 (JAK1): more than 100 fold
clinical signs and symptoms in subjects with moderate to severe RA compared with placebo or active comparators (moderate to severe RA): rapid and significant improvements; also recorded: significantly improved
functional half-life ([4]; IR formulation): 3 to 4 h
time at which peak plasma concentrations (Cmax) were reached ([4]; after ER dosing): 2 to 4 h
time at which peak plasma concentrations (Cmax) were reached ([4]; after IR dosing): 1 to 2 h
Cmax and Cmin of ER 15 and 30 mg once daily versus IR 6 mg and 12 mg twice daily [4]: comparable
daily AUC of ER 15 and 30 mg once daily versus IR 6 mg and 12 mg twice daily [4]: equivalent
terminal half-life ([4]; following administration of the IR or ER formulations): 6 to 16 h
upadacitinib dose eliminated unchanged in urine (renal pathway) ([4]; phase I study): Approximately 20%
linearity of pharmacokinetics ([4]; range of doses evaluated in phase I and II studies): linear pharmacokinetics
